Screens from PubChem BioAssay.
Most compounds without a hit are left out; they make up all but 3.1% or so of the library.
ADAM17 inh = inhibitors of human ADAM17 | P78536 | recombinant ADAM17, EDANS/DABCYL FRET peptide cleavage | inhibition, % at 6.95 µM | hit rate 0.83% among 370,000;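 active means inhibition above the mean of compounds lying between control limits plus 3 SD, set per campaign, cut at about 8.5% in these data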;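 further: 0% = DMSO-only wells as the low control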
Hep lipid drop = modulators of hepatic lipid droplet formation | AML12 mouse hepatocytes, oleate lipid droplets, BODIPY imaging | AID 1656 | inhibition, % at 6.5 µM | hit rate 0.4% among 240,000;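 active means lipid droplet intensity inhibited by at least 50%, with more than 500 cells counted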
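Assay system: AML12 hepatocytes (mouse) / Also added: 100 µM oleic acid challenge / Times: overnight treatment with compound plus oleate / Detection: high-content imaging of BODIPY-stained droplets and DAPI nuclei / Evaluation: % inhibition of lipid droplet signal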
ADAM10 inh = inhibitors of human ADAM10. O14672. inhibition, % at 7 µM. recombinant ADAM10, EDANS/DABCYL FRET peptide cleavage, 3 h. hit rate 0.62% among 370,000;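 active means inhibition above a per-campaign cutoff equal to the mean of compounds falling between control-based bounds plus 3 SD, cut at about 20% in these data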;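 further: 0% = DMSO wells while the 100% control is not disclosed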
Target sequence (O14672 214-748 limits assumed): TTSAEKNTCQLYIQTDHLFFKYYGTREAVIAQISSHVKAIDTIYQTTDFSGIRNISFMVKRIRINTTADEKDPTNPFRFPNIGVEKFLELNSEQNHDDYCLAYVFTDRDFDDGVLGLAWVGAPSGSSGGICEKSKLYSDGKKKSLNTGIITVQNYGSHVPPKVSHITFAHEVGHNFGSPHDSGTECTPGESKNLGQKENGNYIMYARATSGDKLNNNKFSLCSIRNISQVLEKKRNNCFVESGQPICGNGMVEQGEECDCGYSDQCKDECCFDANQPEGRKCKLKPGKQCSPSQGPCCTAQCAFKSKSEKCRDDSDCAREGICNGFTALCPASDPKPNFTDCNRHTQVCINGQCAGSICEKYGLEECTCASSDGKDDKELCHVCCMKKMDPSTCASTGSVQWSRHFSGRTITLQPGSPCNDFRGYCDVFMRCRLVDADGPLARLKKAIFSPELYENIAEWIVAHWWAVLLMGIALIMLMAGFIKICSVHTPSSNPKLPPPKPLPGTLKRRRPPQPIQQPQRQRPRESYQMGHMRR
V-ATPase pH = regulators of yeast V-ATPase proton transport. AID 504577. S. cerevisiae, pHLuorin cytosolic pH fluorescence. response, % at 10 µM. hit rate 0.37% among 350,000; in the data active means response mostly above about 7.3%, no sharp cut-off; inactive means mostly below about 5.4%; further: actives read high
MPTP block = permeability transition pore inhibition; isolated mouse mitochondria, Ca2+ swelling absorbance, 30 min; hit rate 1.4% among 360,000; inhibition, % at 10 µM;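 active means inhibition of 50% or more, scaled per plate between neutral and stimulator controls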;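 further: 0% = DMSO wells given calcium and 100% = 1 mM EGTA wells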
aDG glyco up = alpha-DG glycosylation activation | AID 624168 | Pro5-aDG cells, alpha-DG glycosylation AlphaScreen (IIH6); 0% Pro5, 100% B10-LARGE cell signal | hit rate 0.22% among 360,000 | activation, % at 10 µM;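 active means activation of at least 8% versus controls, or a plate z-score of at least 8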;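 further: Pro5 are CHO cells carrying HIG-tagged alpha-DG that lacks glycosylation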
ADAM10 confirm = confirmation of inhibitors of human ADAM10. shares compounds with ADAM10 inh. ADAM10 QFRET peptide cleavage, EDANS fluorescence. inhibition, % at 6.95 µM. hit rate 1% among 2,100. AID 743208;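 active means inhibition above about 20% chosen separately for each screening run, limit read from the data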;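 further: 0% = DMSO wells and 100% = marimastat wells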
ADAM17 counter = counter-screen for ADAM10 exosite inhibitors: inhibitors of human ADAM17; inhibition, % at 6.95 µM; hit rate 0.5% among 2,100; shares compounds with ADAM10 inh; ADAM17 QFRET peptide cleavage, EDANS fluorescence;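 active means mean triplicate inhibition above the solvent-only control wells' mean plus 3 SD, cut at about 12% in these data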;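 further: 0% = DMSO wells and 100% = marimastat wells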
ADAM10 counter = inhibits human ADAM10 in ADAM17 exosite counter-screen. shares compounds with ADAM17 inh. inhibition, % at 6.95 µM. AID 743256. recombinant ADAM10, EDANS/DABCYL FRET peptide cleavage, 3 h. hit rate 47% among 2,900;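 active means mean inhibition over the triplicate runs exceeds the activity threshold set in the earlier primary screen, cut at about 20% in these data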;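 further: 0% = DMSO wells and 100% = marimastat wells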
ADAM17 confirm = human ADAM17 inhibition, confirmation; hit rate 65% among 2,900; inhibition, % at 6.95 µM; shares compounds with ADAM17 inh; recombinant ADAM17, EDANS/DABCYL QFRET peptide cleavage;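 active means mean inhibition across replicates above the hit cutoff set in the primary screen, cut at about 8.5% in these data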;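 further: 0% = DMSO wells and 100% = marimastat wells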
Starred values were filed as active, the others as inactive; i = inactive; x = not tested or not shown; ! = not active in a repeat.

SMILES	ADAM17 inh	Hep lipid drop	ADAM10 inh	V-ATPase pH	MPTP block	aDG glyco up	ADAM10 confirm	ADAM17 counter	ADAM10 counter	ADAM17 confirm
Cn1c(C(=O)N2CCN(c3nc4ccccc4s3)CC2)cc2sccc21	-0.3	2.8	3.6	4.4	1.0	0.3	x	x	x	x
CCOc1ccc(CCNC(=O)Cc2ccccc2)cc1OCC	-4.1	x	-3.8	x	x	x	x	x	x	x
CC1CCc2c(sc(NC(=O)Cn3nc(C(F)(F)F)c4c3CCCCC4)c2C#N)C1 (stereo unspecified)	-3.7	x	-2.6	-0.5	16.5	0.2	x	x	x	x
COC(=O)[C@]12C[C@H](CC(=O)NCc3ccccc3)C(=O)N(Cc3ccc4c(c3)OCO4)C1=C[C@H](C(C)C)O[C@@H]2C1CC1	3.2	x	7.5	x	x	x	x	x	x	x
Cc1cccc(C)c1NC(=O)Cn1nnc(-c2ccncc2)n1	-3.7	x	-9.3	x	x	x	x	x	x	x
CC(C)(C)OC(=O)NCCCCCNC(=O)c1ncn(Cc2ccccc2)c1C(=O)NCCCCCNC(=O)OC(C)(C)C	12.5*	x	20.0*	1.0	0.4	0.0	1.5	0.8	31.2*	16.2*
CCc1nnn2c1Cn1c3ccccc3c(=O)n1[C@@H](C(C)C)C2	-27.6	x	-110.2	x	x	x	x	x	x	x
COc1ccc(-n2c(Cc3cccs3)nnc2SCC(=O)Nc2ccc(OCc3ccccc3)cc2)cc1	11.0*	x	21.4*	x	x	x	12.3	4.0	25.3*	16.4*
CCCC[C@@H]1C(=O)N2N=Cc3cc(C)c(C)cc3[C@H]2N2N=Cc3cc(C)c(C)cc3[C@@H]12	-0.3	x	-1.4	x	x	x	x	x	x	x
CC(C)C[C@H](NC(=O)c1nc[nH]c1C(=O)NCc1ccccc1)C(=O)OCc1ccccc1	10.3*	-12.5	25.4*	2.2	-0.1	0.4	7.4	3.9	34.7*	15.7*
CC(C)(C)OC(=O)C(Cc1ccc(OC(C)(C)C)cc1)NC(=O)CNC(=O)OCc1ccccc1 (stereo unspecified)	13.4*	-1.9	24.6*	0.6	-0.6	0.3	-0.5	0.3	15.3	8.1
Cc1cccc(C)c1OCC(O)Cn1c2ccccc2c2ccccc21 (stereo unspecified)	12.2*	x	20.4*	4.0	14.0	2.3	17.1	5.0	20.6*	12.7*
COc1cc([N+](=O)[O-])ccc1NC(=O)CCCOc1cccc(C)c1C	11.8*	-0.5	21.7*	12.7	1.7	-0.1	3.4	1.3	17.2	10.5*
CC(C)(C)OC(=O)NCCCCCNC(=O)c1[nH]cnc1C(=O)N[C@@H](Cc1ccccc1)C(=O)OCc1ccccc1	11.4*	16.3	23.3*	1.3	1.0	-0.1	7.6	2.1	41.1*	20.6*
O=C(CCc1ccccc1)N[C@H]1[C@@H](OC(=O)c2ccco2)CCC[C@]12C(=O)N(Cc1ccccc1)c1ccccc12	3.7	x	5.0	x	x	x	x	x	x	x
Cc1nc(SCC(=O)Nc2sccc2C(N)=O)c2c(C)c(C)sc2n1	0.2	x	-0.3	-1.4	4.1	0.3	x	x	x	x
O=C(CCn1c2c(c3ccccc31)CCCC2)NNC(=O)c1ccc(Cl)c([N+](=O)[O-])c1	1.5	-0.3	0.3	-2.8	26.1	0.2	x	x	x	x
COc1cc(-c2[nH]ncc2CN2CCCC2c2nonc2C)cc(OC)c1OC (stereo unspecified)	0.1	-21.4	-6.8	-1.3	0.2	0.0	x	x	x	x
Cc1ccccc1NC(=S)NCCC(c1ccccc1)c1ccccc1	15.8*	x	36.6*	-3.5	0.5	1.6	7.3	2.7	8.1	7.2
Cc1ccc(C(=O)Nc2cccc([N+](=O)[O-])c2)cc1S(=O)(=O)Nc1ccc(NC(=O)c2ccccc2)cc1	15.4*	2.6	37.2*	-0.9	2.8	-0.2	5.6	1.5	35.2*	22.6*
Cc1cccc(-c2noc(CCC(=O)Nc3ccccc3)n2)c1	0.2	-7.3	1.7	-1.5	1.0	0.0	x	x	x	x
CC1=C(C(=O)OCC2CCCO2)C(c2ccccc2)NC(=O)N1 (stereo unspecified)	-0.9	x	-4.7	-0.8	-0.5	0.0	x	x	x	x
O=S1(=O)C=CCN1Cc1cn(Cc2ccc(C(F)(F)F)cc2)nn1	-0.2	x	-3.4	x	x	x	x	x	x	x
COC(=O)C[C@@H]1CC[C@H]2[C@H](COc3ccc(NC(=O)C4CCC4)cc3C(=O)N2C)O1	-0.3	x	-2.2	x	x	x	x	x	x	x
C[C@H](NC(=O)c1nc[nH]c1C(=O)N[C@@H](CCCCNC(=O)OC(C)(C)C)C(=O)OC(C)(C)C)C(=O)OCc1ccccc1	15.1*	-2.3	29.3*	-4.5	1.7	1.3	5.8	1.2	41.8*	23.1*
SMILES	ADAM17 inh	Hep lipid drop	ADAM10 inh	V-ATPase pH	MPTP block	aDG glyco up	ADAM10 confirm	ADAM17 counter	ADAM10 counter	ADAM17 confirm
COc1ccc(N(CC(=O)NCCSC2CCCCC2)S(=O)(=O)c2ccccc2)c(OC)c1	9.4*	2.1	20.7*	4.1	-0.1	-0.5	1.1	0.9	15.7	7.0
Cc1ccc(NC(=O)COC(=O)/C=C/c2cccc(Cl)c2)cc1S(=O)(=O)N1CCOCC1	9.5*	-37.4	29.4*	-2.4	-0.6	0.1	4.9	1.7	26.2*	15.4*
O=S(=O)(c1cc(F)ccc1F)N1CCC2(CC1)OCCO2	-0.6	12.0	-0.8	2.9	0.6	0.0	x	x	x	x
COc1cc(/C=C/c2ccc3cccc([N+](=O)[O-])c3n2)ccc1OCC(=O)O	-1.3	-6.7	-4.4	1.2	0.9	0.0	x	x	x	x
CCOC(=O)CNC(=O)N(C)[C@H]1C[C@H]2c3[nH]c4c(-c5cccc(C)c5)cccc4c3CCN2C(=O)[C@H]1[C@H](C)O	-199.8	x	i	x	x	x	x	x	x	x
COC(=O)[C@]12C[C@H](CC(=O)NCc3cccc(C(F)(F)F)c3)C(=O)N(CCc3ccc(OC)c(OC)c3)C1=C[C@H](C1CCCC1)O[C@@H]2C	9.0*	x	27.7*	x	x	x	7.6	1.6	27.0*	12.0*
COc1ccc(NS(=O)(=O)c2ccc(NC(=S)NC(=O)C(C)C)cc2)cc1	12.0*	x	30.2*	2.4	1.3	0.2	1.2	0.8	10.7	9.1*
CCCCNS(=O)(=O)c1ccc2nc(SCC(N)=O)[nH]c2c1	-7.5	-16.9	1.1	0.6	-0.5	0.0	x	x	x	x
CCOC(=O)[C@@]12CCCC3=C1N(CCC3)C(=O)[C@H]2CC(=O)NCCc1ccccc1OC	-3.2	x	-11.8	x	x	x	x	x	x	x
CN(Cc1ccccc1)C(=O)Cn1nnc(-c2ccccc2)c1COc1ccc2ccccc2c1	20.3*	x	34.2*	x	0.9	0.2	7.6	1.6	25.0*	15.6*
CC(C)(C)OC(=O)[C@H](Cc1ccccc1)NC(=O)c1nc[nH]c1C(=O)NCC(=O)OCc1ccccc1	10.7*	-35.6	30.0*	1.3	-0.2	-0.2	8.2	2.6	43.5*	20.4*
